Measured values from PMC6440678 (Clinical and Translational Science, 2018).

Tests used:
HbF and Hb levels = experiment: Hematology; assay type: in vivo, human; conditions: day 29, 5‐mg or 25‐mg twice‐daily groups
In short: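 Stable SCD patients randomized 3:1 active:placebo to oral test compound 5 mg or 25 mg or placebo, twice daily ~12 h apart with water for 29 (+1) days. HbF (%) was measured centrally at baseline and before dosing on day 29. Baseline HbF was classed low (<10%) or high (≥10%), split at the sample median.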

[1] = system: cGMP in cerebral spinal fluid; conditions: systemic administration; cited from earlier work
[2] = system: patients with stable sickle cell disease; experiment: Safety and tolerability, phase Ib study; assay type: in vivo, human
[3] = system: neutrophil‐platelet and monocyte‐platelet aggregates; experiment: Leukocyte‐platelet aggregates by flow cytometry in SCD patients; assay type: in vivo, human; conditions: day 29, 25 mg twice daily
In short: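 Citrated whole blood was taken before dosing on days 1, 2, 7, 14, 21 and 29 and at baseline. Within 30 min it was mixed with FacsLysing solution and refrigerated, then spun 5 min at 500 g. Cells were resuspended in HEPES/NaCl/0.5% BSA, pH 7.4, and stained with PC5-anti-CD14 plus PE-CD42a or isotype. Flow cytometry reported aggregates as % cells and size as CD42a MFI. Day-29 percent change was estimated by repeated-measures model, with Holm-Bonferroni-adjusted P.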

plasma cGMP = experiment: Plasma cGMP levels in SCD patients; assay type: in vivo, human; conditions: PF‐04447943 treatment, current study (data not shown)
[4] = Plasma pharmacokinetics of PF‐04447943, phase Ib study; assay type: in vivo, human; conditions: for AUC0−12 (dn) / Cmax (dn): dose normalized to 1 mg; for AUC0−12 (dn) / Cmax (dn) / Cmax: geometric mean (geometric %CV); for Tmax / Cmax / AUC(0-t): human, plasma; for Tmax / Cmax: oral; for AUC(0-t): po
Townes SCD mice = conditions: PF‐04447943 alone, pretreatment; cited from earlier work
[5] = system: cGMP in mouse brain tissue; conditions: systemic administration; cited from earlier work
Berkeley SCD mouse model = conditions: administered after a challenge; cited from earlier work
[6] = system: hospitalized patients with SCD and VOC; conditions: randomized, placebo‐controlled; cited from earlier work
[7] = 5 mg twice daily, % of patients

C[C@@H]1CN(Cc2ncccn2)C[C@H]1c1nc2c(cnn2C2CCOCC2)c(=O)[nH]1 [PF‐04447943, 6‐[(3S,4S)‐4‐methyl‐1‐(pyrimidin‐2‐ylmethyl)pyrrolidin‐3‐yl]‐1‐(tetrahydro‐2H‐pyran‐4‐yl)‐1,5‐dihydro‐4H‐pyrazolo[3,4‐d]pyrimidin‐4‐one]
change in HbF level (HbF and Hb levels): No significant changes | cGMP in cerebral spinal fluid in the rat [1]: dose‐dependent increases | patients who experienced sickle cell pain crisis ([2]; 5 mg twice daily): 14% | treatment‐related AE: dizziness [2, 7]: 0% | treatment‐related AE: fatigue [2, 7]: 0% | treatment‐related AE: headache ([2]; 5 mg twice daily, up to 29 days, % of patients): 0% | patients who experienced sickle cell pain crisis ([2]; 25 mg twice daily): 13% | treatment‐related AE: dizziness ([2]; 25 mg twice daily, % of patients): 13% | deaths during the study ([2]; 5 and 25 mg twice daily): No deaths occurred | tolerability ([2]; 5 and 25 mg twice daily, 29‐day treatment period): well tolerated | reduction from baseline in size of neutrophil‐platelet aggregates ([3]; adjusted P = 0.018): 34% | reduction from baseline in number of circulating monocyte‐platelet aggregates ([3]; adjusted P = 0.025): 52% | reduction from baseline in number of neutrophil‐platelet aggregates ([3]; adjusted P = 0.095): 46% | reduction from baseline in size of circulating monocyte‐platelet aggregates ([3]; adjusted P = 0.140): 36% | change in plasma cGMP levels (plasma cGMP): no significant changes | dose proportionality of plasma exposure (AUC0‐12, Cmax) ([4]; 5 and 25 mg, day 1): dose proportional | AUC0−12 (dn) ([4]; day 1, 5 mg): 48 (35) ng·h/mL/mg | Cmax (dn) ([4]; day 1, 5 mg): 9.2 (39) ng/mL/mg | AUC0−12 (dn) ([4]; day 1, 25 mg): 47 (29) ng·h/mL/mg | Cmax (dn) ([4]; day 1, 25 mg): 9.9 (31) ng/mL/mg | Tmax ([4]; 5 mg): 1.9 h | Cmax ([4]; 5 mg, day 1, 5 mg): 45.8 ng/mL | Tmax ([4]; 25 mg): 1 h | Cmax ([4]; 25 mg, day 1, 25 mg): 248 ng/mL | AUC(0-t) ([4]; 5 mg): 242 ng·h/mL | AUC(0-t) ([4]; 25 mg): 1170 ng·h/mL | number of neutrophil‐platelet aggregates (Townes SCD mice): decrease in neutrophil‐platelet aggregates | cGMP in mouse brain tissue [5]: accumulation of cGMP in mouse brain tissue

C[C@@H]1O[C@@H](O[C@@H]2[C@@H](NC(=O)c3cc(=O)[nH]c(=O)[nH]3)C[C@@H](C(=O)NCCNC(=O)COCCOCC(=O)Nc3cc(S(=O)(=O)O)cc4cc(S(=O)(=O)O)cc(S(=O)(=O)O)c34)C[C@H]2O[C@@H]2O[C@H](CO)[C@H](O)[C@H](O[C@@H](CC3CCCCC3)C(=O)O)[C@H]2OC(=O)c2ccccc2)[C@@H](O)[C@H](O)[C@@H]1O [rivipansel]
leukocyte adhesion (Berkeley SCD mouse model): reduced leukocyte adhesion | time to VOC resolution, length of stay, parenteral opioid requirement [6]: trends toward improved
